Measurements from ChEMBL document CHEMBL4017487, “Design and Synthesis of γ- and δ-Lactam M1 Positive Allosteric Modulators (PAMs): Convulsion and Cholinergic Toxicity of an M1-Selective PAM with Weak Agonist Activity” (J Med Chem, 2017).
In brackets after ≈: the same amount, converted by molar mass.

Experiments:
[1] = test system: MDR1; test: Efflux ratio of permeability from basolateral to apical side over apical to basolateral side in MDCK1 cells expressing MDR1; assay type: ADME, cell-based, Canis lupus familiaris; conditions: dog, MDCK-MDR1
How it was run: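 MDCKI-MDR1 cells (MDCK epithelial line transfected with MDR1/P-gp; from the NIH). Permeability measured as a rate in 10−6 cm/s in both directions; value is the BA/AB ratio.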

[2] = Ratio of unbound AUC in rat brain to plasma at 2 mg/kg, po or 0.5 mg/kg, iv administered as single bolus dose; assay type: ADME, organism-based
[3] = molecular target: T1, Muscarinic acetylcholine receptor M2 (Homo sapiens, UniProt P08172); test: Positive allosteric modulation of human muscarinic acetylcholine receptor M2 expressed in CHO cells assessed as increase in acetylcholine-induced cAMP accumulation up to 10 uM after 2 hrs by cAMP-Glo assay; assay type: cell-based
T1 sequence (P08172 whole entry): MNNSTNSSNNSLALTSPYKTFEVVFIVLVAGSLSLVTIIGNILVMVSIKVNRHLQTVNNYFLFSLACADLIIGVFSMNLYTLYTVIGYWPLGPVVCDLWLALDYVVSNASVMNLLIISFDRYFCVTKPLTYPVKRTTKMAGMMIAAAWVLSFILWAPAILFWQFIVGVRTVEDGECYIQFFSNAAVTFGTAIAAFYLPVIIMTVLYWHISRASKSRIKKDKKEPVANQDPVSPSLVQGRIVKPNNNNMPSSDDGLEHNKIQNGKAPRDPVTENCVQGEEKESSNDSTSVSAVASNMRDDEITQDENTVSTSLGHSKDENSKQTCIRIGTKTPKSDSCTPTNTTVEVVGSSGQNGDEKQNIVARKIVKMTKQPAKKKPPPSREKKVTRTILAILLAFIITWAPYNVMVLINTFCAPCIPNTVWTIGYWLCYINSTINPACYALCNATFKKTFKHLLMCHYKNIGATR
How it was run: (§1)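 Recombinant functional human M2–M5 assays, each run in agonist and PAM modes at concentrations up to 10 μM.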

[4] = molecular target: Muscarinic acetylcholine receptor M3 (Homo sapiens, UniProt P20309); test: Agonist activity at human muscarinic acetylcholine receptor M3 expressed in CHO cells assessed as increase in calcium mobilization incubated for 10 mins by Fluo-8-AM dye based FLIPR assay; assay type: cell-based; how it was run: as §1
Muscarinic acetylcholine receptor M3, sequence (P20309 whole entry): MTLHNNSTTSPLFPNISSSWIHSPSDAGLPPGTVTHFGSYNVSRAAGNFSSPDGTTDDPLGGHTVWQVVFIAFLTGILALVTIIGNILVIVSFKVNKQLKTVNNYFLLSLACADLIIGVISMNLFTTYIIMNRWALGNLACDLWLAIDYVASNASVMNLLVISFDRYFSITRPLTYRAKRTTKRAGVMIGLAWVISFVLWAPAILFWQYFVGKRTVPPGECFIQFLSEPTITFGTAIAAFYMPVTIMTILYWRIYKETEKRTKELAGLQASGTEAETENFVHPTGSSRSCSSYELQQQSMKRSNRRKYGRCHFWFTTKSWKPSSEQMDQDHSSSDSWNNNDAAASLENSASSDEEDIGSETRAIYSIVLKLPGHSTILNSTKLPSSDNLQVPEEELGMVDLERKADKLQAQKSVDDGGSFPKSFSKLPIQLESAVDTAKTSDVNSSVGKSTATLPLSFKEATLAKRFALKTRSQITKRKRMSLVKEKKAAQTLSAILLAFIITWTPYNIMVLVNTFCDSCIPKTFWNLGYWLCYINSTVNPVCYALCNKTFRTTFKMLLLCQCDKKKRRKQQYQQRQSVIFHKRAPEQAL

[5] = molecular target: T2, Muscarinic acetylcholine receptor M4 (Homo sapiens, UniProt P08173); test: Agonist activity at human muscarinic acetylcholine receptor M4 expressed in CHO cells assessed as increase in cAMP accumulation after 2 hrs by cAMP-Glo assay; assay type: cell-based; how it was run: as §1
T2 sequence (P08173 whole entry): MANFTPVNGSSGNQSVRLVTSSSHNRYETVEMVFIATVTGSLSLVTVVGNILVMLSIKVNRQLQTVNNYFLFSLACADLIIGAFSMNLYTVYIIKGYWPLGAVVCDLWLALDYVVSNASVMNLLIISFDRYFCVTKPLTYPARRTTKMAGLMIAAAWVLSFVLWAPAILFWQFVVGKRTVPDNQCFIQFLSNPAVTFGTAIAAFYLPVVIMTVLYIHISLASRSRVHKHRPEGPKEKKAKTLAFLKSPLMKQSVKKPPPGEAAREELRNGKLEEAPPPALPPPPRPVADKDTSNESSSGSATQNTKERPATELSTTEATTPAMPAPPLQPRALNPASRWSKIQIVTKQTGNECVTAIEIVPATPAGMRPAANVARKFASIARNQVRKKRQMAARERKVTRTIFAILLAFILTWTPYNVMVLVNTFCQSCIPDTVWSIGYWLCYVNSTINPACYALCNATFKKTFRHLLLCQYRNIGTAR

[6] = molecular target: Dual 3',5'-cyclic-AMP and -GMP phosphodiesterase 11A (Homo sapiens, UniProt Q9HCR9); test: Inhibition of PDE11A4 (unknown origin)
Dual 3',5'-cyclic-AMP and -GMP phosphodiesterase 11A, sequence (Q9HCR9 whole entry): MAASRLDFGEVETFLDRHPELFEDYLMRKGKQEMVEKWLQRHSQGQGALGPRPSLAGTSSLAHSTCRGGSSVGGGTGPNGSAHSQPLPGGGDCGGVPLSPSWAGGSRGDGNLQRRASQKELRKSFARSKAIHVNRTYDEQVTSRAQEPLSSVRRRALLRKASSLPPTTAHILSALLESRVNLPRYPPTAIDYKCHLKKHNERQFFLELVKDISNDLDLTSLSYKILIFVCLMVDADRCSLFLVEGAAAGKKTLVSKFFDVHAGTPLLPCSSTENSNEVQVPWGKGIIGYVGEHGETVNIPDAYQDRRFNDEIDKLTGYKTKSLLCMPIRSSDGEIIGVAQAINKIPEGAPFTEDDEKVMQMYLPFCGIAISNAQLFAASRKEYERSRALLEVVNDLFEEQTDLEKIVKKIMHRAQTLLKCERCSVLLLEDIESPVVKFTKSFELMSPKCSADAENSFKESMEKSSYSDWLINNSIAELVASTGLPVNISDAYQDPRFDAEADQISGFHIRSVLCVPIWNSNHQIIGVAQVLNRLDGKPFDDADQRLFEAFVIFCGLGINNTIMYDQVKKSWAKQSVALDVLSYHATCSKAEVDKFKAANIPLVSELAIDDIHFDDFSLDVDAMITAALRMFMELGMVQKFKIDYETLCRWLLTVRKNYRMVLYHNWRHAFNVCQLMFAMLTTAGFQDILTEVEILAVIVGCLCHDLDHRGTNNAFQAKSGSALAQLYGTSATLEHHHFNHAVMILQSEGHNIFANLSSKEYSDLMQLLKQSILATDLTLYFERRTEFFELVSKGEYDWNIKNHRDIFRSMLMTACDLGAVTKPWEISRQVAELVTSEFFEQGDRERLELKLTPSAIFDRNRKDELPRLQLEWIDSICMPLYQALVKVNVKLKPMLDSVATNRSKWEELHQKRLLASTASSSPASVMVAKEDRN

[7] = test system: Plasma; test: Unbound plasma concentration in amphetamine-induced hyperlocomotion C57BL/6 mouse at 0.3 mg/kg, sc measured after 1 hr by LC-MS/MS analysis; assay type: ADME, organism-based; conditions: in vivo
How it was run: (§2)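 Satellite group of C57BL/6 mice from the amphetamine-stimulated locomotor study, N = 2/dose at 0.32, 1 and 3.2 mg/kg. Dosed sc as a solution in 10/90 Cremophor/water. Unbound plasma and brain concentrations measured at T = 1 h.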

[8] = test system: Brain; test: Unbound brain concentration in amphetamine-induced hyperlocomotion C57BL/6 mouse at 1 mg/kg, sc measured after 1 hr by LC-MS/MS analysis; assay type: ADME, organism-based; conditions: in vivo; how it was run: as §2
[9] = test system: Plasma; test: Unbound plasma concentration in amphetamine-induced hyperlocomotion C57BL/6 mouse at 3.2 mg/kg, sc measured after 1 hr by LC-MS/MS analysis; assay type: ADME, organism-based; conditions: in vivo; how it was run: as §2
[10] = test system: Rattus norvegicus; test: Unbound Cmax in rat plasma at 1 mg/kg, po administered as single dose; assay type: ADME, organism-based; conditions: in vivo
How it was run: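 Rats (3/sex/dose) dosed orally once, 1 or 5 mg/kg as a 0.5% methylcellulose suspension.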

[11] = test system: Rattus norvegicus; test: Unbound Cmax in rat plasma at 15 mg/kg, po administered as single dose; assay type: ADME, organism-based; conditions: in vivo
[12] = test system: Rattus norvegicus; test: Unbound AUC (0 to 24 hrs) in rat plasma at 15 mg/kg, po administered as single dose; assay type: ADME, organism-based; conditions: in vivo
[13] = test system: Canis familiaris; test: Cholinergic toxicity in dog assessed as watery stool at 5 mg/kg, po administered as single dose using shydroxypropyl cellulose/docusate sodium formulation after 0.5 to 1.3 hrs; assay type: organism-based, Canis lupus familiaris; conditions: in vivo
How it was run: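 Single-dose oral dose-escalation study, 1 dog/sex/dose. The 5 mg/kg dose was given as a nanosuspension in hydroxypropyl cellulose SL with 0.05% docusate sodium in purified water. Cholinergic clinical signs were recorded at approximate hours postdose, alongside unbound plasma Cmax.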

[14] = test system: Canis familiaris; test: Cholinergic toxicity in dog assessed as increased activity at 15 mg/kg, po administered as single dose using spray dried dispersion formulation after 1 hr; assay type: organism-based, Canis lupus familiaris; conditions: in vivo
How it was run: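 Dog single oral dose escalation: 1/sex at 5 mg/kg for each formulation; 1 female at 15 mg/kg. Spray-dried dispersion: 23% drug loading with 0.5% methylcellulose and 100 mM citrate buffer. Clinical signs timed in approximate hours postdose; unbound plasma Cmax.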

[15] = molecular target: T3, Muscarinic acetylcholine receptor M1 (Homo sapiens, UniProt P11229); test: Displacement of [3H]PT-1284 human muscarinic acetylcholine receptor M1 expressed in CHO cell membranes after 90 mins scintillation counting method
T3 sequence (P11229 whole entry): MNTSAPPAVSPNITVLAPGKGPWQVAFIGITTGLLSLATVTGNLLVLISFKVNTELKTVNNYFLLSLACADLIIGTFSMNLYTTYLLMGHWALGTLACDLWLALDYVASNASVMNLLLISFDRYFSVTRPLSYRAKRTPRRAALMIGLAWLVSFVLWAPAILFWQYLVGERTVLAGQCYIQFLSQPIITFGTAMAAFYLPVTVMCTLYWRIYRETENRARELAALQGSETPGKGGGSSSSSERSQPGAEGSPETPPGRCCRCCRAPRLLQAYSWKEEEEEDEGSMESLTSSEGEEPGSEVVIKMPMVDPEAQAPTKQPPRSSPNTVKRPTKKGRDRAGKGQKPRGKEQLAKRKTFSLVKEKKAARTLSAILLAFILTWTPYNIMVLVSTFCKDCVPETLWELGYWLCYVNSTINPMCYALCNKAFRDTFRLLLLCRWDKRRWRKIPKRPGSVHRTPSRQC

[16] = Thermodynamic solubility of the compound in FeSSIF at pH 6.3; conditions: read-out: Therm_solubility

Structure (SMILES): Cc1cc2c(cc1Cc1ccc(-c3cocn3)cc1)C(=O)N([C@H]1CCOC[C@@H]1O)C2
- efflux ratio [1]: 11
- Kp uu [2]: 0.2
- Activity [3]: Not Active
- EC50 [4]: > 10 µM
- EC50 [5]: > 10 µM
- IC50 [6]: 5.06 µM
- Cp(f) [7]: 7.3 nM
- Drug uptake(free) [8]: 14 nM
- Cp(f) [9]: 130 nM
- fCmax [10]: 73 nM
- fCmax [11]: 1507 nM
- fAUC [12]: 20.609 µM·h
- Activity [13]: Toxic
- Activity [14]: Toxic
- Ki [15]: 0.016 µM
- solubility thermodynamic [16]: 39.7 µg/mL (≈ 98.2 µM)
